A short description of series [1]: Antitumor activity against mouse HM1 cells xenografted in B6C3F1 mouse assessed as inhibition of lung metastasis at 10 mg/kg, iv administered biweekly starting on day 1 post tumor xenografting measured on day 35 post tumor xenografting. It counts as functional. The following applies: in the assay text read “starting on day 11 post” for “starting on day 1 post”. The procedure, abridged: (§1)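 HM-1 ovarian cancer cells injected subcutaneously into B6C3F1 mice on day 0. Primary tumor surgically removed under isoflurane on day 10. Compound given intravenously twice weekly from day 11. Lung metastases counted on day 35 and expressed as % inhibition. Six mice per group, mean ± SD. Significance versus vehicle by Wilcoxon test.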

The nature of series [2]: Antitumor activity against mouse HM1 cells xenografted in B6C3F1 mouse assessed as inhibition of lung metastasis at 1 mg/kg, iv administered biweekly starting on day 1 post tumor xenografting measured on day 35 post tumor xenografting. It is filed as functional. The following applies: in the assay text read “starting on day 11 post” for “starting on day 1 post”. The procedure, abridged: as §1

The subject of series [3] is Mus musculus. Briefly: Increase in IFN level in Balb/c mouse plasma at 10 mg/kg, iv measured after 6 hrs post dose by L929 cells and VSV based bioassay. It is filed as functional. The method in brief: (§2)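 Female Balb/c mice were given a single intravenous dose of test compound. Plasma interferon was sampled 6 h post dose and quantified by a bioassay using L929 cells challenged with vesicular stomatitis virus, with values reported in IU/mL.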

Series [4] deals with T1, Toll-like receptor 7 (Mus musculus, UniProt P58681).
T1 sequence (P58681 whole entry): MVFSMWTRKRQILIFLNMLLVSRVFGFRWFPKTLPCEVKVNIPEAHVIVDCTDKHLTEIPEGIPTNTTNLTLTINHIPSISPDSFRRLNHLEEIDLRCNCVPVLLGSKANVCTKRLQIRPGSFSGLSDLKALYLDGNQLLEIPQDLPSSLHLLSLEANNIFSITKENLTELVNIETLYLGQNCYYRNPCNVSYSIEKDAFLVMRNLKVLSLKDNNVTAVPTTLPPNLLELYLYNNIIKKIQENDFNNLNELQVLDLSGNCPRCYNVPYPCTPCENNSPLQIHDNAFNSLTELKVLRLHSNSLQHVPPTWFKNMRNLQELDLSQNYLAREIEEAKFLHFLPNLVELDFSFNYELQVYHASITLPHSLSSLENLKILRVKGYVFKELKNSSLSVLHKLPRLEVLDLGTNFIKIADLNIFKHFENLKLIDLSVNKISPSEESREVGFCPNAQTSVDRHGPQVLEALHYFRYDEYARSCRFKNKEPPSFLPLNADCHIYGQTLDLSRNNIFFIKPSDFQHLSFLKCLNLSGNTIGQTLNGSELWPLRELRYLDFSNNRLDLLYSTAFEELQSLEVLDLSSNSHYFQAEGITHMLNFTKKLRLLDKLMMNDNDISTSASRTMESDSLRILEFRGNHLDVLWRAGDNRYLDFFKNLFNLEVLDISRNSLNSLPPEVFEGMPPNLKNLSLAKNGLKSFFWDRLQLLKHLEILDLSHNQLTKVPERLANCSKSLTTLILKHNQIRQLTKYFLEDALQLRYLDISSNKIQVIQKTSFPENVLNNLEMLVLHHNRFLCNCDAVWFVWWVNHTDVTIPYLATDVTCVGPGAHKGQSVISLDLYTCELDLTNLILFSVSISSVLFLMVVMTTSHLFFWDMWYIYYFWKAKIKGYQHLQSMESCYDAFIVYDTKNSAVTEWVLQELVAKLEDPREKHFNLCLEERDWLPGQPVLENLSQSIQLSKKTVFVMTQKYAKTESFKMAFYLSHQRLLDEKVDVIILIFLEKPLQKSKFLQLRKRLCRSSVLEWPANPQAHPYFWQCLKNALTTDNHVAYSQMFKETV
In words: Agonist activity at mouse TLR7.

In series [5] the target is T2, Toll-like receptor 7 (Homo sapiens, UniProt Q9NYK1).
T2 sequence (Q9NYK1 whole entry): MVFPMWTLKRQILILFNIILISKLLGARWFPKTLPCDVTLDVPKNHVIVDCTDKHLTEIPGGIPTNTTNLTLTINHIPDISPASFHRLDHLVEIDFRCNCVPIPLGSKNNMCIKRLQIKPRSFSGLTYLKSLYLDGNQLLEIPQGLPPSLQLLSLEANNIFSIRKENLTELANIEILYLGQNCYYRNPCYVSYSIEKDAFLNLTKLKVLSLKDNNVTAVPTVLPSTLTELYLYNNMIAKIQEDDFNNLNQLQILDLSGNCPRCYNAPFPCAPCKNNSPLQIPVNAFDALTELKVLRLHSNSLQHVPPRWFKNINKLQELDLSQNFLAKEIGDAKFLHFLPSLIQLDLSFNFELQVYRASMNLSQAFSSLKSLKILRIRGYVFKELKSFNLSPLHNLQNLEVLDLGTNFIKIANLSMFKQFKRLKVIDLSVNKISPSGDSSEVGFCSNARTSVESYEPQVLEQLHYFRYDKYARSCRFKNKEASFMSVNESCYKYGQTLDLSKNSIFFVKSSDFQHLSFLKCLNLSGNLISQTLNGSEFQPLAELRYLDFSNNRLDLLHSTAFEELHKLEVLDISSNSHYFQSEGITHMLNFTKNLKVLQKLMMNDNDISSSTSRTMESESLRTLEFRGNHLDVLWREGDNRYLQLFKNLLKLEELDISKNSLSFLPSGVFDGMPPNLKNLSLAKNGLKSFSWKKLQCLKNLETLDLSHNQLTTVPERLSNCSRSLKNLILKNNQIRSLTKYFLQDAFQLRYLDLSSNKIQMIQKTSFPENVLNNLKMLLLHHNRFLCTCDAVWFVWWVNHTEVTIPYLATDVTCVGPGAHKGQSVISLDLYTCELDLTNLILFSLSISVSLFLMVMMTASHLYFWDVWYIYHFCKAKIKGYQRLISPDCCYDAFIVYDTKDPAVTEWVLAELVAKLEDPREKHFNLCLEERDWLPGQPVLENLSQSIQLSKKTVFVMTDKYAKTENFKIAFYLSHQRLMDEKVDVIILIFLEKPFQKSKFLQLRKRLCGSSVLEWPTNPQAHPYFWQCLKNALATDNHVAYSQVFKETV
Briefly: Agonist activity at human TLR7 expressed in HEK293 cells by NFkappaB SEAP reporter gene assay. It is filed as cell-based. The procedure, abridged: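 HEK293 cells stably transfected with human TLR7 plus an NF-κB-driven SEAP reporter. EC50 taken from reporter read-out, given as the mean of two independent experiments.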
(In general: A reporter such as luciferase makes a cellular process visible.)

Series [6] is described as follows: Aqueous solubility in pH 7.4 buffer. It counts as physicochemical. The method in brief: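 Solubility measured in pH 7.4 buffer.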
In series [7] the target is T3, Toll-like receptor 7 (Homo sapiens) (UniProt Q9NYK1).
T3 sequence (whole entry): T2 sequence (Q9NYK1 whole entry)
In words: Potency index, ratio of EC50 of 852A to EC50 of test compound for human TLR7 expressed in HEK293 cells by NFkappaB SEAP reporter gene assay. It counts as cell-based.

Series [8] is described as follows: Potency index, ratio of antitumor activity of 852A to test compound against mouse HM1 cells xenografted in B6C3F1 mouse. It is filed as functional.
A short description of series [9]: Antitumor activity against mouse HM1 cells xenografted in B6C3F1 mouse assessed as inhibition of lung metastasis at 0.1 mg/kg, iv administered biweekly starting on day 1 post tumor xenografting measured on day 35 post tumor xenografting. Conditions: in the assay text read “starting on day 11 post” for “starting on day 1 post”. It is filed as functional. The method in brief: as §1

Series [10] can be described thus: Half life in Balb/c mouse at 1 mg/kg, iv. It is filed as ADME, organism-based. The following applies: in vivo. Also on record: dose 1 mg/kg, route intravenous. The method in brief: (§3)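 Female Balb/c mice dosed intravenously at 1 mg/kg. Vdss and T1/2 calculated from this PK study.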
The subject of series [11] is Mus musculus. Briefly: Increase in IFN level in Balb/c mouse plasma at 1 mg/kg, iv measured after 6 hrs post dose by L929 cells and VSV based bioassay. It counts as functional. The procedure, abridged: as §2
Series [12] is described as follows: Volume of distribution at steady state in Balb/c mouse at 1 mg/kg, iv. It is filed as ADME, organism-based. Set-up: dose 1 mg/kg, route intravenous. The following applies: in vivo, read-out: Vdss. The method in brief: as §3
Series [13] is described as follows: Antitumor activity against mouse HM1 cells xenografted in B6C3F1 mouse assessed as inhibition of lung metastasis at 1 mg/kg, iv administered biweekly starting on day 11 post tumor xenografting measured on day 35 post tumor xenografting.

SMILES strings stand for the structures. In brackets after ≈: the same amount, converted by molar mass.

The term inhibition in vivo denotes the relative decrease from the control value, in per cent. By EC50 is commonly meant the concentration that produces a half-maximal response. As a reminder, the solubility is the concentration that dissolves in the medium under given conditions. Low values mean little dissolved substance, high ones much dissolved substance. Broadly, the half-life is the time needed for the level to fall by half in the phase considered.

For `CCc1nc2c(N)nc3ccccc3c2n1CCCCNS(C)(=O)=O` [CPG-52852], in series [1], the inhibition in vivo at 10 mg/kg was 55%. Also, the inhibition in vivo at 1 mg/kg in series [2] was found to be 6%. Moreover, the Activity in [3] was 19 IU/ml. Besides, the 50% effective concentration (EC50) in series [4] is 6.22 µM; in [5] it was 2.66 µM.
The compound `CCCCNc1nc(N)c2[nH]c(=O)n(Cc3ccc(CN(C)C)cc3)c2n1` registered a solubility in series [6] of 0.098 mg/mL (≈ 265 µM). This compound returned a concentration for a half-maximal effect (EC50) in series [5] of 0.0093 µM.
As for `CCCCNc1nc(N)c2[nH]c(=O)n(Cc3ccc(OCCCN(C)C)nc3)c2n1`, the concentration in solution in series [6] (solubility) was 0.288 mg/mL (≈ 695 µM).
In series [6], `CCCCNc1nc(N)c2nc(O)n(Cc3ccc(OC)nc3)c2n1` displayed a solubility below 0.001 mg/mL. In addition, the midpoint of the response in series [5], the EC50, lay at 0.0281 µM.
On to `CCCCNc1nc(N)c2nc(O)n(Cc3ccc(C)nc3)c2n1`, for which the solubility in [6] is below 0.001 mg/mL. In addition, in [5], the midpoint of the response, the EC50, lay at 0.032 µM.
For `CCCCNc1nc(N)c2[nH]c(=O)n(Cc3ccc(N4CCNCC4)nc3)c2n1` the same measures were 0.063 mg/mL (≈ 158 µM) and 0.0485 µM.
As for `CCCCNc1nc(N)c2[nH]c(=O)n(Cc3cccc(CN4CCN(C)CC4)c3)c2n1`, the EC50 in series [5] amounted to 0.13 µM.
For the compound `CCCCNc1nc(N)c2[nH]c(=O)n(Cc3ccc(N4CCN(C)CC4)nc3)c2n1`, the solubility in series [6] came to 0.007 mg/mL (≈ 17 µM). Moreover, the concentration giving a half-maximal response (EC50) in series [5] was 0.0054 µM.
In [6], `CCCCNc1nc(N)c2[nH]c(=O)n(Cc3ccc(CN4CCOCC4)cc3)c2n1` yielded a solubility of 0.008 mg/mL (≈ 19.4 µM). This compound also showed an EC50 in [5] of 0.058 µM.
Regarding `CCCCNc1nc(N)c2[nH]c(=O)n(Cc3ccc(OCCN(C)C)nc3)c2n1`, the Ratio EC50 in series [7] stood at 370. Besides, in series [8], the Ratio is above 100. The inhibition in vivo at 0.1 mg/kg in series [9] stood at 78%. In series [10], this compound had a half-life of 1.3 h. This compound also showed an Activity in series [11] of 840 IU/ml. Besides, the concentration in solution in series [6] (solubility) was 0.372 mg/mL (≈ 929 µM). Besides, the EC50 came out at 0.0046 µM in series [4] and 0.0072 µM in [5]. The Vd in series [12] was determined as 6.6 L/kg. In addition, the inhibition in vivo at 1 mg/kg in series [13] is 100%.
`CCCCNc1nc(N)c2[nH]c(=O)n(Cc3ccc(OCCN4CCOCC4)nc3)c2n1` gave a solubility in [6] of 0.034 mg/mL (≈ 76.8 µM). The same compound came in with a concentration for a half-maximal effect (EC50) in series [5] of 0.0502 µM.
`CCCCNc1nc(N)c2[nH]c(=O)n(Cc3ccc(OCCCCN(C)C)nc3)c2n1` registered a solubility in series [6] of 0.35 mg/mL (≈ 817 µM). Also, in series [5], the EC50 came out at 0.0152 µM.
`CCCCNc1nc(N)c2[nH]c(=O)n(Cc3ccc(OCCNC)nc3)c2n1` had an EC50 in [5] of 0.166 µM.
In turn, `CCCCNc1nc(N)c2[nH]c(=O)n(Cc3ccc(CN4CCCCC4)cc3)c2n1` had a solubility in series [6] of 0.019 mg/mL (≈ 46.4 µM). Besides, the EC50 in series [5] was determined as 0.0076 µM.
`CCCCNc1nc(N)c2nc(O)n(Cc3ccc(C)cc3)c2n1` registered a solubility in series [6] below 0.001 mg/mL. In [5], this compound had an EC50 of 0.166 µM.
As for `CCCCNc1nc(N)c2[nH]c(=O)n(Cc3ccc(N4CCC(N(C)C)C4)nc3)c2n1` (configuration not stated), in [6], the concentration in solution (solubility) came to 0.053 mg/mL (≈ 125 µM). In series [5], a half-maximal effect (EC50) was put at 0.0074 µM.
In the case of `CCCCNc1nc(N)c2[nH]c(=O)n(Cc3ccc(CN4CCN(C)CC4)cc3)c2n1`, in series [6], the solubility was 0.108 mg/mL (≈ 254 µM). Also, the EC50 in series [5] was 0.007 µM.
As for `CCCCNc1nc(N)c2[nH]c(=O)n(Cc3ccc(N(C)CCCN(C)C)nc3)c2n1`, in [6], the solubility turned out to be 0.725 mg/mL (≈ 1700 µM). The compound also returned an EC50 in series [5] of 0.0728 µM.
The compound `CCCCNc1nc(N)c2[nH]c(=O)n(Cc3ccc(N4CCC(N(C)C)CC4)nc3)c2n1` registered a solubility in series [6] of 0.071 mg/mL (≈ 162 µM). In addition, the concentration giving a half-maximal response (EC50) in series [5] was determined as 0.0094 µM.
As for `CCCCNc1nc(N)c2[nH]c(=O)n(Cc3cccc(CN4CCCCC4)c3)c2n1`, the midpoint of the response in series [5], the EC50, lay at 0.0301 µM.

The values are drawn from ChEMBL document CHEMBL2311334, “Synthesis and evaluation of 8-oxoadenine derivatives as potent Toll-like receptor 7 agonists with high water solubility” (Bioorg Med Chem Lett, 2013).
